DENV2 CPE: inhibitors of DENV2 cytopathic effect | CPE inhibition, % at 9.99 µM | DENV2-infected cells, cytopathic effect rescue, plate reader | 1.7% of 350,000 active; in the data active = CPE inhibition above about 20%, passing the limit was not always enough; inconclusive = no clear call, values can overlap the other calls; tested in BHK-21 cells;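 note: 0% = median of neutral control wells and 100% = median of positive control wells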
SIRT5 inh: blocks human SIRT5 desuccinylation of peptide. Q9NXA8. Purified SirT5, succinyl-peptide AMC, trypsin-coupled fluorescence. inhibition, % at 15 µM. 1.1% of 330,000 active. AID 652115; in the data active = inhibition above about 15%; inconclusive = no clear call, values can overlap the other calls
Target sequence (Q9NXA8 whole entry, looked up): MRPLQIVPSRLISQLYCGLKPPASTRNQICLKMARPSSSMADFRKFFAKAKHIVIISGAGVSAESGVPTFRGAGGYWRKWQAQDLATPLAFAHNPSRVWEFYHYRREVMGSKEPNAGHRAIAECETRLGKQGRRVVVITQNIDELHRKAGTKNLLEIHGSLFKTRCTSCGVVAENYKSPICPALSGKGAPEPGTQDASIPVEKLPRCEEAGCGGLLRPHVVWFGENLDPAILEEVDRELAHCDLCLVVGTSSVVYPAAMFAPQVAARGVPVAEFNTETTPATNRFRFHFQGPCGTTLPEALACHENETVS
S100A4 inh HTS: blocks human S100A4 binding to myosin IIA peptide. inhibition, % at 10.7 µM. AID 652163. 0.14% of 360,000 active. S100A4/TAMRA-MyoIIA peptide fluorescence polarization;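 active = mean inhibition of at least 70% across replicates, with every replicate also reaching that level; inconclusive = mean inhibition reaches 70% but some replicates fall short; inactive = mean inhibition below 70%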
Target sequence (P26447 whole entry, looked up): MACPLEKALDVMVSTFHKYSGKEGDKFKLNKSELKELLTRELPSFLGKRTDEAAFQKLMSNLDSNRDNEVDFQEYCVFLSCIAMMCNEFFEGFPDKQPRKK
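incubation = readout 5 min after mixing, signal stable up to 60 min | system = S100A4 monomer protein | buffer or medium = HEPES pH 7.2 with CaCl2, KCl, NaCl, DTT, Triton | benchmarks = neutral control DMSO, positive control TFP | also added = fluorescent myosin IIA peptide, 5 nM | compound dosing = one concentration per compound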
ERAP1 inh: ERAP1 (human) enzyme inhibition; inhibition, % at 10.7 µM; Q9NZ08; recombinant ERAP1, Leu-AMC fluorescence, 60 min; AID 652197; 0.15% of 340,000 active;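 active = mean replicate inhibition of at least 30%, or all replicates individually reaching that 30% level; inactive = mean below 30% and not every replicate reaching it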;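 note: 0% = neutral control wells and 100% = L-leucinethiol positive control wells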
* hit, by the source's call. This is a sample that favours compounds with a hit; in the whole collection about 2.9% have one here.

How did O=C(Nc1ccccc1F)N1CC(=O)N2[C@H](CO)[C@@H](c3ccc(C#Cc4ccc(F)cc4)cc3)[C@@H]2C1 do in these assays?
DENV2 CPE: 22*; SIRT5 inh: 9; S100A4 inh HTS: 1; ERAP1 inh: 1

How did CN(C)CC(=O)N1[C@H](CO)[C@@H](c2ccccc2)C12CN(C(=O)c1ccccc1)C2 do in these assays?
DENV2 CPE: 81*; SIRT5 inh: -3; S100A4 inh HTS: -17; ERAP1 inh: -1

Results for CN(C)CC(=O)N1CC2(C1)[C@@H](c1ccccc1)[C@@H](CO)N2S(C)(=O)=O ?
DENV2 CPE: -12; SIRT5 inh: 1; S100A4 inh HTS: 91*; ERAP1 inh: 0

What do the screens show for `C/C=C/c1ccc([C@H]2[C@@H](CO)N(C(=O)CC)C23CN(C(=O)c2ccccc2)C3)cc1`?
DENV2 CPE: 29*; SIRT5 inh: 0; S100A4 inh HTS: 3; ERAP1 inh: 2

Results for CCC(=O)N1CC2(C1)[C@H](c1ccc(-c3cccc(C)c3)cc1)[C@@H](CO)N2S(C)(=O)=O ?
DENV2 CPE: 7; SIRT5 inh: -1; S100A4 inh HTS: -1; ERAP1 inh: -2

How did O=C(C[C@H]1CC[C@H](NC(=O)c2ccccc2)[C@H](CO)O1)NCCc1ccncc1 do in these assays?
DENV2 CPE: 6; SIRT5 inh: -5; S100A4 inh HTS: 7; ERAP1 inh: 0

How did O=C(Nc1ccccc1F)N1CC(=O)N2[C@H](CO)[C@@H](c3ccc(C#Cc4ccc(F)cc4)cc3)[C@H]2C1 do in these assays?
DENV2 CPE: 4; SIRT5 inh: 1; S100A4 inh HTS: -9; ERAP1 inh: 2

Results for O=C(Cc1ccncc1)NCC[C@@H]1CC[C@@H](NC(=O)C2CCOCC2)[C@H](CO)O1 ?
DENV2 CPE: inconclusive; SIRT5 inh: -5; S100A4 inh HTS: 5; ERAP1 inh: -1

How did CCC(=O)N1CC2(C1)[C@@H](c1ccc(-c3cccc(C)c3)cc1)[C@@H](CO)N2S(C)(=O)=O do in these assays?
DENV2 CPE: 27*; SIRT5 inh: -5; S100A4 inh HTS: 0; ERAP1 inh: 0

How did COc1ccccc1NC(=O)N1CC(=O)N2[C@H](C1)[C@@H](c1ccc(-c3ccc(F)cc3)cc1)[C@@H]2CO do in these assays?
DENV2 CPE: 7; SIRT5 inh: 2; S100A4 inh HTS: -2; ERAP1 inh: -1

How did O=C(Nc1cc(F)ccc1F)N1CC(=O)N2[C@@H](CO)[C@H](c3ccc(-c4cccnc4)cc3)[C@@H]2C1 do in these assays?
DENV2 CPE: 2; SIRT5 inh: -1; S100A4 inh HTS: 6; ERAP1 inh: 0

What do the screens show for `Cc1noc(C)c1S(=O)(=O)Nc1ccc2c(c1)CC(=O)N([C@@H](C)CO)C[C@H](C)[C@@H](CN(C)Cc1ccc(C(=O)Nc3ccccc3N)cc1)O2`?
DENV2 CPE: -3; SIRT5 inh: -9; S100A4 inh HTS: 0; ERAP1 inh: -3

How did O=C(CN1CCOCC1)N[C@@H]1CC[C@@H](CCNC(=O)Nc2cc(F)ccc2F)O[C@@H]1CO do in these assays?
DENV2 CPE: 4; SIRT5 inh: -9; S100A4 inh HTS: -4; ERAP1 inh: 0

How did COc1ccc(NC(=O)N(C)C[C@H]2Oc3ccc(NS(=O)(=O)c4cccs4)cc3CC(=O)N([C@@H](C)CO)C[C@@H]2C)cc1 do in these assays?
DENV2 CPE: -3

Results for COc1ccccc1NC(=O)N1CC(=O)N2[C@H](CO)[C@@H](c3ccc(-c4ccc(F)cc4)cc3)[C@H]2C1 ?
DENV2 CPE: 29*; SIRT5 inh: 2; S100A4 inh HTS: 6; ERAP1 inh: 0

Results for O=C(Nc1ccccc1F)N1CC(=O)N2[C@H](CO)[C@H](c3ccc(-c4ccccc4)cc3)[C@@H]2C1 ?
DENV2 CPE: -1; SIRT5 inh: 1; S100A4 inh HTS: -44; ERAP1 inh: -1

What do the screens show for `O=C(Nc1cc(F)ccc1F)N1CC(=O)N2[C@@H](CO)[C@@H](c3ccc(-c4cccnc4)cc3)[C@@H]2C1`?
DENV2 CPE: 23*; SIRT5 inh: -2; S100A4 inh HTS: -13; ERAP1 inh: 0

How did C[C@H](CO)N1C[C@H](C)[C@@H](CN(C)C(=O)CCCN(C)C)OCCCC[C@H](C)Oc2ccc(NC(=O)Cc3ccccc3)cc2C1=O do in these assays?
DENV2 CPE: -4; SIRT5 inh: -2; S100A4 inh HTS: 4; ERAP1 inh: 2

How did O=C(Nc1ccccc1F)N1CC(=O)N2[C@H](CO)[C@@H](c3ccc(-c4ccccc4)cc3)[C@H]2C1 do in these assays?
DENV2 CPE: 43*; SIRT5 inh: 1; S100A4 inh HTS: 124*; ERAP1 inh: -1
